# Dynein transport: dynein cargo transport inhibition; 3617.4 mouse cells, GR-EGFP nuclear translocation imaging; test concentration mostly 20 µM; stimulated with dexamethasone, 1 µM; active compounds read low; AID 1381; z-score, hits read low; 0.47% of 220,000 active;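 active means plate z-score of nuclear minus cytoplasmic receptor signal below a set negative limit, without overly bright fluorescence or cell loss, cut at about -3.5 in these data, passing the limit was not always enough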;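 further: z-score of nuclear minus cytoplasmic ring GR-EGFP intensity difference per well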
#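 Buffer or medium: tet-free medium with charcoal-stripped serum / Also added: dexamethasone agonist, 1.0 µM final, for 30 min / Timing: induction 48 h, compound 1 h, agonist 30 min / Measured by: high-content fluorescence imaging after fixation / Read-out: nuclear-to-cytoplasmic GR-EGFP distribution per well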
# Autophagy mod: alters autophagy in cells; MEF GFP-LC3 puncta imaging; test concentration mostly 10 µM; calls only at 10 µM (by protocol); 0.98% of 190,000 active;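 active means percentage of spot-positive cells more than 3 SD above its plate mean, without a fluorescence outlier flag or 80% toxicity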;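 further: spot-positive cell cutoff set from DMSO-treated cells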
# HCT116 PTEN-null: suppresses growth of cells with PTEN deletion; 1.2% of 140,000 active; HCT116 PTEN-null viability, CellTiter-Glo, 60 h; active compounds read low; AID 827; viability, % at 10 µM;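 active means viability at or below a set limit, 4 SD under the median of all tested compounds, cut at about 3.7% in these data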;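 further: PTEN knockout HCT116 line with beta catenin targeted HCT116 as companion control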
# L major viab: reduces viability of Leishmania major promastigotes | resazurin fluorescence viability | inhibition, % at 10 µM | 9% of 200,000 active | AID 1063; in the data active means inhibition above about 50%;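 further: promastigotes grown with compound for 44 hours at 28 °C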
# HCT116 bCat-KO: beta-catenin-lacking colon tumor cell growth suppression; HCT116 beta-catenin knockout viability, CellTiter-Glo, 60 h; active compounds read low; viability, % at 10 µM; 1.5% of 140,000 active; AID 818;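 active means viability at or under a set limit, the compound median less 4 SD, cut at about 6% in these data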;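 further: 0% = Hyamine 1622 control at 20 µM and 100% = untreated cell control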
# Numbers without * were called inactive; i = inactive; . = no result given; + = active, no number. Compounds with a hit are over-represented: about 9.2% of the library has one in this group of screens.
SMILES,Dynein transport,Autophagy mod,HCT116 PTEN-null,L major viab,HCT116 bCat-KO
O=C(c1cnc2ccccc2n1)N1CCN(c2ccc(C(F)(F)F)cn2)CC1,0.4,.,.,.,.
CCOC(=O)CSc1nc2ccc(Nc3nc(N4CCOCC4)nc(N4CCOCC4)n3)cc2s1,-0.14,i,79,20,73
CCc1cccc(C)c1NC(=O)CN(C)Cc1cccc(F)c1,0.39,i,77,1,87
O=C(NCCCN1CCOCC1)c1cc(Cl)ccc1[N+](=O)[O-],-0.24,i,90,-2,88
O=C(Nc1ccc2cn[nH]c2c1)c1c(Cl)cccc1Cl,-0.5,i,95,5,101
CC(Oc1ccccc1Cl)C(=O)/C=C/N(C)C (centres undefined),0.1,i,92,-5,87
Fc1ccc(-n2c(-c3ccc4ccccc4n3)n[nH]c2=S)cc1Cl,1.4,i,.,5,.
Cc1nn(-c2ccccc2)c2sc(C(=O)O)cc12,0.43,i,93,-6,83
COc1cc(C2C(C#N)=C(N)OC3=C2C(=O)CC(C)(C)C3)ccc1OC(=O)N1CCOCC1 (centres undefined),-0.46,i,106,-5,100
NNC(=S)NC1CCS(=O)(=O)C1 (centres undefined),0.32,.,.,.,.
CCCn1c(C)cc(C(=O)COC(=O)CN=C2NS(=O)(=O)c3ccccc32)c1C,0.44,i,95,55*,100
CCCN(CCC)S(=O)(=O)c1ccc(C(=O)Nc2nnc(-c3cc(OC)cc(OC)c3)o2)cc1,-0.42,i,10,100*,15
O=c1c(S(=O)(=O)c2ccc(Cl)cc2)cn(Cc2ccccc2F)c2ccc(F)cc12,0.14,i,65,13,64
CCC(c1nnnn1C(C)(C)C)N(Cc1ccco1)Cc1cc2cccc(C)c2[nH]c1=O (centres undefined),-0.61,i,79,62*,74
O=S1(=O)c2ccccc2N=NN1Cc1ccc(Cl)c(Cl)c1,-0.18,i,86,-2,84
CCOC(=O)N1CCN(C(=O)CSc2nc3c(cnn3-c3ccc(Cl)cc3)c(=O)[nH]2)CC1,-1.1,i,96,0,97
COc1ccc(F)cc1S(=O)(=O)NC1CCCC1,-0.28,i,101,-3,100
CC(C)(C)NCc1ccc(OCc2cccs2)cc1,0.022,i,.,100*,.
Cc1cc(N)n(-c2nc(-c3cccnc3)nc3ccccc23)n1,-0.086,i,83,2,95
CC(=O)n1nc(-c2ccccc2)nc1NCc1ccc(F)cc1,-0.72,i,69,-1,67
O=C(Nc1ccccc1)Nc1ccc(Br)c(Cl)c1,0.36,i,17,48,22
Cc1cccc(NC(=S)NC2CC3CCCC(C2)N3Cc2ccccc2)c1C (centres undefined),1.1,i,.,87*,.
O=C(N/N=C/c1ccncc1)c1cc([N+](=O)[O-])cc([N+](=O)[O-])c1,-0.56,i,97,96*,100
O=C(O)c1ccc2c(c1)C1C=CCC1C(c1ccncc1)N2 (centres undefined),-0.51,.,.,.,.
O=C(Cn1cc2c(n1)CCCCC2)NCc1ccccn1,-0.17,i,93,-6,91
SMILES,Dynein transport,Autophagy mod,HCT116 PTEN-null,L major viab,HCT116 bCat-KO
O=C(NN1CCOCC1)c1cc(-c2ccc(Br)cc2)nc2ccccc12,-0.72,i,82,58*,83
Cc1cc(C)cc(NC(=S)NCCN(C2CCCCC2)C2CCCC2)c1,-1.1,i,.,63*,.
FC(F)(F)c1cc(-c2ccco2)nc(NCCc2ccccc2)n1,0.61,i,50,2,52
O=C(NCc1ccco1)C1CCN(C(=O)c2cc3sccc3n2Cc2ccc(F)cc2)CC1,-0.96,i,55,79*,56
Cc1ccc(C(c2nnnn2C(C)(C)C)N(Cc2ccco2)Cc2cccs2)cc1 (centres undefined),0.41,i,66,19,66
O=C(O)c1ccccc1C(=O)c1ccc2c(c1)N(Cc1ccc(Cl)c(Cl)c1)C(=O)CO2,1.5,i,.,100*,.
N#CC(C#N)=C1C=CC=CN1/C(=C\c1ccco1)C(=O)c1ccc(-c2ccccc2)cc1,-2.4,i,1.5*,100*,1.7*
CC1Cc2ccccc2N1S(=O)(=O)c1cccs1 (centres undefined),2.1,i,22,90*,12
O=C(/C=C/c1cccs1)c1cc(Br)ccc1OC(=O)N1CCOCC1,-4.9*,i,5,72*,6
Cc1ccc2c(C)nc(Nc3nc(CSc4nc5ccccc5[nH]4)cc(=O)[nH]3)nc2c1,-0.49,i,96,100*,97
Cc1nn(-c2ccc(Cl)cc2)c(NC(=O)C(C)C)c(-c2ccccc2)c1=O,2.7,.,.,.,.
CCN(CC)S(=O)(=O)c1ccc(-c2ccc(S(=O)(=O)N(CC)CC)cc2)cc1,0.71,i,105,-2,95
Cc1cc2nc(C(C)(C)C)cc(N)n2n1,0.73,i,.,6,.
C=CCn1c(SCc2nc3sc4c(c3c(=O)[nH]2)CCCC4)nc2ccccc2c1=O,-0.36,i,40,84*,54
COc1ccc(C(CC(=O)Nc2cc(OC)cc(OC)c2)n2cccc2)cc1 (centres undefined),-0.36,i,80,96*,88
Cc1ccc(-c2nn(-c3ccccc3)c3[nH]c(=O)c(CNCc4ccccc4)cc23)cc1,0.065,i,13,97*,3.5*
Cn1ccnc1SCC(=O)Nc1cc(S(=O)(=O)N2CCOCC2)ccc1Cl,-0.76,i,99,62*,101
CCN(CC)S(=O)(=O)c1cc(NC(=O)C(C)N(C)CC(=O)Nc2c(C)cccc2C)ccc1C (centres undefined),-0.14,i,67,68*,67
Cc1ccccc1OCCNc1cc(N2CCNCC2)ccc1[N+](=O)[O-],4.3,i,.,100*,.
O=C(NC1CC1)C1CCN(C2CCN(C(=O)/C=C/c3cccc(F)c3F)CC2)CC1,-0.17,i,.,82*,.
O=C(C1CCCCC1)N1CCN(c2ccccc2F)CC1,-0.098,i,94,-7,95
COc1ccc(C2NC(c3ccc(OC)cc3)C(c3ccccc3)C(=O)C2c2ccccc2)cc1 (centres undefined),-0.09,i,67,98*,81
COc1ccc2c(c1)-c1nc(/N=C/c3c(O)ccc4ccccc34)sc1CC2,-0.83,i,79,81*,74
Cc1cccc(NC(=O)c2ccc([N+](=O)[O-])cc2Cl)n1,-0.28,i,88,-3,88
O=C(C1=C[C@H](C2CCCCC2)C[C@H](OCc2ccc(CO)cc2)O1)N1CCN(Cc2ccc3c(c2)OCO3)CC1,0.79,i,.,68*,.
SMILES,Dynein transport,Autophagy mod,HCT116 PTEN-null,L major viab,HCT116 bCat-KO
COc1ccc(C(C[N+](=O)[O-])c2c(C)[nH]c3ccccc23)cc1OC (centres undefined),-0.96,i,85,16,79
Cc1ccccc1NC(=S)N(CCN1CCCCCC1)Cc1cccs1,-1.2,i,.,15,.
C=C(C)C1CC=C(C)/C(=N/NC(=O)c2ccoc2C)C1 (centres undefined),-0.45,i,80,5,86
COc1ccc(/C(=C/Nc2cccc(Br)c2)C(C)=O)cc1OC,1.7,i,.,17,.
Cc1ccc(NC(=O)CN(c2ccc(Cl)cc2)S(=O)(=O)c2cc([N+](=O)[O-])ccc2Cl)cc1,-0.79,i,66,59*,73
OC(COc1ccc2ccccc2c1)CN1CCN(c2ccc(F)cc2)CC1 (centres undefined),0.034,i,76,-2,67
O=C1ON=C(c2cccc([N+](=O)[O-])c2)/C1=C/c1ccc(O)cc1,-1.5,i,.,38,.
COc1ccc2c(c1O)C(=O)c1ccccc1C2=O,-0.53,i,.,-11,.
